One data set deals with MCF7. Description: Cytotoxicity against human MCF7 cells assessed as growth inhibition after 48 hrs by MTT assay. It is filed as functional, cell-based. The note with it: MCF7, 48 h. The gist of the method:
(§1)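 Leukemia cells in RPMI 1640 and MCF-7 in DMEM, both with 10% heat-inactivated FBS. HUVECs were grown per the supplier's protocol at passages 3–8. Cultures were kept at 37 °C in humidified 5% CO₂ and seeded at 8 × 10³ cells/well. After 24 h, compounds from fresh DMSO stocks were added over 10^-7 to 10^-3 M. Absorbance was read at 560 nm against untreated cells. IC50 came from concentration–response curves, as mean ± SD of at least three experiments.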
A general note: Tetrazolium assays rely on reduction of a dye to a coloured formazan, in cell work by metabolically active cells.

The nature of data set [1]: Cytotoxicity against human HL60 cells assessed as growth inhibition after 48 hrs by MTT assay. It is filed as functional, cell-based. The note with it: HL-60, 48 h. The gist of the method:
as §1

Data set [2] in a line: Cytotoxicity against human NALM6 cells assessed as growth inhibition after 48 hrs by MTT assay. It is filed as functional, cell-based. The note with it: NALM-6, 48 h. The gist of the method: as §1
A further data set relates to HUVEC. Description: Cytotoxicity against HUVEC assessed as growth inhibition after 48 hrs by MTT assay. It is filed as cell-based. The note with it: Homo sapiens. Summed up: as §1
The nature of data set [3]: Therapeutic index, ratio of IC50 for HUVEC to IC50 for human NALM6 cells. It is filed as cell-based, NALM-6. The note with it: HUVEC and NALM6 cells, read-out: Ratio IC50.
Data set [4] can be described thus: Therapeutic index, ratio of IC50 for HUVEC to IC50 for human HL60 cells. The note with it: HUVEC and HL60 cells, read-out: Ratio IC50. It is filed as cell-based, HL-60.

Take `C=C1CN(C)N(c2ccccc2)C1=O`: the IC50 in the data set on MCF7 came to 56 µM; in data set [1] it was 45.7 µM; in data set [2], 56 µM.
Turning to `C=C1CN(C)N(c2ccc(C)cc2)C1=O`, the IC50 with MCF7 worked out at 59.1 µM; in data set [1] it was 65.7 µM; in data set [2], 90.1 µM.
For `C=C1CN(C)N(c2ccc(Cl)cc2)C1=O`, in that order: 45.2 µM, 38.1 µM and 51.9 µM.
For `C=C1CN(C)N(c2ccc(Br)cc2)C1=O`, in that order: 43.8 µM, 51.8 µM and 62 µM.
With `C=C1C(=O)N(c2ccccc2)N(C)C1C` (stereo not given), the IC50 was found to be 153 µM in the data set with MCF7, 531 µM in data set [1] and 412 µM in data set [2].
On to `C=C1C(=O)N(c2ccccc2)N(C)C1CC` (stereo not given), for which the half-inhibitory concentration (IC50) in the data set with MCF7 amounted to 185 µM; in data set [1] it was 750 µM; in data set [2], 576 µM.
Taken in the same sequence, the figures for `C=C1C(=O)N(c2ccccc2)N(C)C1CCCC` (stereo not given) were 235 µM, 460 µM and 432 µM.
Consider `C=C1C(=O)N(c2ccccc2)N(C)C1CCCCCCCCC` (stereo not given), for which the figures for the half-maximal inhibitory concentration (IC50) (with MCF7; in data set [1]; in data set [2]) were 91.1 µM, 49.9 µM and 57.5 µM, respectively.
Consider `C=C1C(=O)N(c2ccccc2)N(C)C1c1ccccc1` (stereo not given), for which the IC50 was found to be 84.4 µM with MCF7, 40.9 µM in data set [1] and 24.4 µM in data set [2].
Taken in the same sequence, the figures for `C=C1C(=O)N(c2ccccc2)N(C)C1c1ccc(OC)cc1` (stereo not given) were 75 µM, 37.3 µM and 49.3 µM.
Regarding `C=C1C(=O)N(c2ccccc2)N(c2ccccc2)C1C` (stereo not given), the IC50 in the data set with MCF7 turned out to be 12.5 µM; with HUVEC, 29.9 µM; in data set [1], 5.85 µM; in data set [2] it was 6.98 µM. Moreover, the selectivity ratio worked out at 4 in data set [3] and 5 in data set [4].
`C=C1C(=O)N(c2ccccc2)N(c2ccccc2)C1CC` (stereo not given): the IC50 with MCF7 came to 20 µM; in the data set with HUVEC it was 23.9 µM; in data set [1] it was 8.89 µM; in data set [2], 14.9 µM.
`C=C1C(=O)N(c2ccccc2)N(c2ccccc2)C1CCCC` (stereo not given): the IC50 was 25.2 µM in the data set on MCF7, 27 µM with HUVEC, 8.92 µM in data set [1] and 29.1 µM in data set [2].
In the case of `C=CC1C(=C)C(=O)N(c2ccccc2)N1c1ccccc1` (stereo not given), the IC50 in the data set with MCF7 is 5.1 µM; in the data set on HUVEC it was 2.73 µM; in data set [1], 1.32 µM; in data set [2] it was 0.74 µM. Also, in data set [3], the selectivity ratio was 4.
For `C=C1C(=O)N(c2ccccc2)N(c2ccccc2)C1c1ccccc1` (stereo not given), the IC50 in the data set with MCF7 worked out at 4.5 µM; in the data set with HUVEC it was 4.46 µM; in data set [1] it was 1.61 µM; in data set [2] it was 3.82 µM.
Regarding `C=C1C(=O)NC(C)C1c1ccc(Br)cc1` (stereo not given), the figures for the 50% inhibitory concentration (IC50) in data set [1] and in data set [2] were 515 µM and 439 µM, respectively.

For orientation: IC50 means the concentration that gives 50% inhibition.

The values are drawn from ChEMBL document CHEMBL3407476, “Design, synthesis and cytotoxic evaluation of 4-methylidenepyrazolidin-3-ones” (Eur J Med Chem, 2015).
